Source: PubChem BioAssay (The Scripps Research Institute Molecular Screening Center)
The list is not random: actives were taken first. Their share in the collection is about 1.8%.
NPY-Y1 PAM-ag: potentiates or activates human NPY-Y1 receptor; activation, % at 3.6 µM; AID 1304; actives 0.37% (n = 220,000); NPY-Y1 expressing cells, potentiator/agonist activation; in the data active = activation above about 33%, passing the limit was not always enough;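 note: cells stimulated with NPY at EC10 then isoproterenol at EC100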
Target sequence (P25929 whole entry, looked up): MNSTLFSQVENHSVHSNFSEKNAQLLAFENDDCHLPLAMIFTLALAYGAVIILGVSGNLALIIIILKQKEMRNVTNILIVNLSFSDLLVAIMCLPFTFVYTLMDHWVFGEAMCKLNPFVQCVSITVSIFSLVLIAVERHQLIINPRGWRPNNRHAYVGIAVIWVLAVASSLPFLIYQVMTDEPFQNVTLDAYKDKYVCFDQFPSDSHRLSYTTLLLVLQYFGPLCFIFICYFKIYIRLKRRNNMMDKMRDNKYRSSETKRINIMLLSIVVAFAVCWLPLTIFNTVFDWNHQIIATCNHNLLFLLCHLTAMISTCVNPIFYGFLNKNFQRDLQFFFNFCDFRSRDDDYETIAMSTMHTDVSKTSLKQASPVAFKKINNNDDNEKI
NPY Y1 blocker: antagonists of human neuropeptide Y receptor Y1; P25929; HEK293-CNG Y1 cells, membrane potential fluorescence; NPY at EC95, then isoproterenol; inhibition, % at 3.6 µM; actives 1% (n = 200,000); AID 1040;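 active = inhibition above the campaign mean inhibition of all tested compounds plus 3 SD, cut at about 20% in these data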
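Assay system: HEK293 cells with Y1 receptor plus CNG channel | Probe or stimulus: NPY (25 nM), isoproterenol (1 µM), Ro 20-1724 (25 µM) | Timing: Compound incubation 1 h at room temperature, readout 45 min post-stimulation | Measured by: Membrane-potential fluorescent dye readout | Benchmarks: High control isoproterenol alone, low control NPY with isoproterenol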
NPY-Y2 antag: blocks the human neuropeptide Y Y2 receptor; P49146; NPY-Y2 expressing cells, antagonist mode; inhibition, % at 2.7 µM; actives 0.99% (n = 140,000); AID 793; in the data active = inhibition above about 17%
NPY-Y2 PAM-ag: potentiates or activates human NPY-Y2 receptor; P49146; cells expressing NPY-Y2, potentiator/agonist read-out; activation, % at 3.6 µM; actives 0.45% (n = 220,000); in the data active = activation above about 27%;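 note: cells stimulated with NPY near EC25 plus isoproterenol at EC100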
NPY-Y2 pot conf: confirmation of human NPY-Y2 receptor potentiators or agonists. shares compounds with NPY-Y2 PAM-ag. cell-based NPY-Y2 potentiator/agonist assay. activation, % at 3.6 µM. actives 20% (n = 450). AID 1539; in the data active = activation above about 33%
NPY-Y1 potentiator: counter-screen for NPY-Y2 potentiators or agonists: NPY-Y1 potentiators or agonists. shares compounds with NPY-Y2 PAM-ag. Y1 HEK293-CNG cells, membrane potential fluorescence. activation, % at 3.6 µM. actives 20% (n = 450); in the data active = activation above about 45%;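 note: cells stimulated with submaximal NPY then isoproterenol with phosphodiesterase inhibitor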
NPY-Y1 ag 2: counter-screen for NPY-Y2 potentiators: agonists of human NPY-Y1 | shares compounds with NPY-Y2 PAM-ag | HEK293 Y1-CNGC, membrane potential fluorescence, agonism | activation, % at 3.6 µM | actives 37% (n = 450) | AID 1702;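 active = activation above the mean of DMSO-only control wells plus 3 SD, cut at about 18% in these data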;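 note: cells stimulated with 1 µM isoproterenol plus the PDE inhibitor Ro 20-1724; Y1 agonists lower the membrane potential dye signal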
CNGC inh: cyclic nucleotide gated channel inhibition as counter-screen. shares compounds with NPY-Y2 PAM-ag. HEK293-CNG parental, isoproterenol cAMP, membrane potential fluorescence. inhibition, % at 3.6 µM. actives 32% (n = 450);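 active = inhibition above the control-well mean plus 3 SD of those wells, cut at about 22% in these data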
Y2 agonist ctr: activates human NPY-Y2 receptor in potentiator counter-screen; shares compounds with NPY-Y2 PAM-ag; HEK293 Y2/CNGC cells, membrane potential fluorescence, agonist mode; activation, % at 3.6 µM; actives 56% (n = 450); AID 1710;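 active = activation above the mean of solvent-only control wells plus 3 SD, cut at about 10% in these data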;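 note: cells stimulated by isoproterenol with no NPY added so direct agonism is tested; agonism lowers probe fluorescence through less cAMP and CNG channel opening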
Of the large screens only hits and unclear results are named; the others gave an inactive call (follow-up assays come after a bar, where shown).

CC(NC(=O)C1c2ccccc2Oc2ccccc21)C1CCCO1 (stereo not given)	none (no result: NPY-Y2 antag)
Cn1c2c(c(=O)n(C)c1=O)C(C(F)(F)F)(C(F)(F)F)N=C(c1ccc(Cl)cc1)N2	NPY-Y2 PAM-ag 49.2 | NPY-Y2 pot conf inactive | NPY-Y1 potentiator inactive | NPY-Y1 ag 2 inactive | CNGC inh inactive | Y2 agonist ctr inactive
Cc1ccnc(SCc2cc(=O)c(OC(=O)c3ccc(S(=O)(=O)N(C)C)cc3)co2)n1	none
Cc1ccc(CSCCNC(=O)CSCc2ccc([N+](=O)[O-])cc2)cc1	none
CCOc1ccccc1NC(=S)N(CCC(C)C)C1CCN(C(C)=O)CC1	none (no result: NPY-Y2 antag)
Cc1ccc(Cn2ncc3c(N4CCOCC4)ncnc32)cc1	none
COc1ccccc1CN(C(=O)c1ccco1)C(C(=O)NC1CCCC1)c1ccncc1 (stereo not given)	none
Cc1ccc(N2C(=O)c3ccccc3C2C(=O)c2ccc(O)cc2O)cc1 (stereo not given)	none
COc1ccc(N2CCN(C(=S)NCc3ccccc3)CC2)cc1	none (no result: NPY-Y2 antag)
Fc1ccc(Nc2c(-c3ccco3)nc3ccccn23)cc1	NPY-Y2 PAM-ag 32.4 | NPY-Y2 pot conf inactive | NPY-Y1 potentiator inactive | NPY-Y1 ag 2 17.5 | CNGC inh inactive | Y2 agonist ctr 22.4
Cc1cccc(NC(=O)CSc2nc3ccccc3c3nc(CCc4c(C)n[nH]c4C)nn23)c1	none
CC(C)c1ccc(NC(=O)C2CCCCC2C(=O)O)cc1 (stereo not given)	none
CC(C)COC(=O)NC1c2ccccc2Oc2ccccc21	NPY-Y2 PAM-ag 99.9 (no result: NPY Y1 blocker, NPY-Y2 antag) | NPY-Y2 pot conf inactive | NPY-Y1 potentiator inactive | NPY-Y1 ag 2 inactive | CNGC inh inactive | Y2 agonist ctr inactive
Cc1nn(C)cc1C(C)NC(=O)c1cc(COc2c(F)cccc2F)on1 (stereo not given)	none (no result: NPY-Y2 antag)
CC(=O)OCC1O[C@@H](O[C@@H]2C[C@H]3C(C)(C)[C@H](OC(C)=O)CC[C@]3(C)[C@H]3CC[C@]45C[C@]4(CC[C@H]5[C@@H](C)C[C@@H](O)[C@H](O)C(C)(C)O)[C@@]32C)[C@H](O)[C@@H](O)[C@@H]1O (stereo not given in full)	NPY-Y2 PAM-ag 35.3 | NPY-Y2 pot conf inactive | NPY-Y1 potentiator inactive | NPY-Y1 ag 2 38.5 | CNGC inh 26.0 | Y2 agonist ctr 34.6
COc1ccc(Nc2nc(N3CCCC3)nc(N3CCCC3)n2)c(OC)c1	none
O=C(O)/C=C/C(=O)OC1CC2CCC1C2 (stereo not given)	none (no result: NPY Y1 blocker, NPY-Y2 antag)
CCCC[n+]1c(-c2ccc(Cl)cc2Cl)csc1Nc1ccccc1	none
O=P(OC1CCCCC1)(OC1CCCCC1)C(Nc1ccccc1)c1cccnc1 (stereo not given)	NPY-Y2 PAM-ag 43.7 (no result: NPY Y1 blocker, NPY-Y2 antag) | NPY-Y2 pot conf inactive | NPY-Y1 potentiator inactive | NPY-Y1 ag 2 17.4 | CNGC inh 27.6 | Y2 agonist ctr 19.6
CC(=O)Nc1ccc(-c2cc3ccccc3o2)cc1	NPY-Y2 PAM-ag 28.6 | NPY-Y2 pot conf inactive | NPY-Y1 potentiator inactive | NPY-Y1 ag 2 inactive | CNGC inh inactive | Y2 agonist ctr 12.9
CCOC(=O)C(=CNc1cc(C)nn1-c1ccc(C)cc1)C(=O)OCC	NPY-Y2 PAM-ag 36.2 | NPY-Y2 pot conf inactive | NPY-Y1 potentiator inactive | NPY-Y1 ag 2 inactive | CNGC inh inactive | Y2 agonist ctr inactive
Nc1sc(-c2ccccc2)cc1-c1n[nH]c(=S)n1C1CCCCC1	NPY-Y2 PAM-ag 102.0 (no result: NPY Y1 blocker, NPY-Y2 antag) | NPY-Y2 pot conf inactive | NPY-Y1 potentiator inactive | NPY-Y1 ag 2 inactive | CNGC inh inactive | Y2 agonist ctr 24.6
Cc1c(CN(C)C)c2c(n1Cc1ccccc1)C(=O)c1ccc(Br)cc1-2	NPY-Y2 PAM-ag 27.5 | NPY-Y2 pot conf inactive | NPY-Y1 potentiator inactive | NPY-Y1 ag 2 35.2 | CNGC inh 24.0 | Y2 agonist ctr 28.7
COCc1cc(C)nc2sc(C(=O)NN)c(-n3cccc3)c12	none (no result: NPY-Y2 antag)
O=C1c2ccccc2-c2onc3ccc(NCCCn4ccnc4)c1c23	NPY-Y2 antag 33.6, NPY-Y2 PAM-ag 38.4 | NPY-Y2 pot conf inactive | NPY-Y1 potentiator inactive | NPY-Y1 ag 2 inactive | CNGC inh inactive | Y2 agonist ctr inactive
Cc1ccc(NC(=O)c2ccccc2NS(=O)(=O)c2ccc(Cl)s2)cc1	NPY-Y2 PAM-ag 43.3 | NPY-Y2 pot conf inactive | NPY-Y1 potentiator inactive | NPY-Y1 ag 2 inactive | CNGC inh inactive | Y2 agonist ctr inactive
O=C(Nc1cccc(S(=O)(=O)Nc2ccc(Cl)cc2)c1)c1ccc(Cl)nc1	NPY-Y2 PAM-ag 46.2 | NPY-Y2 pot conf inactive | NPY-Y1 potentiator inactive | NPY-Y1 ag 2 inactive | CNGC inh inactive | Y2 agonist ctr inactive
